SMILES strings stand for the structures. ≈ marks a conversion by molar mass, not a printed value.

The values below come from ChEMBL document CHEMBL3244187, “Structure--activity relationships in cephalosporins prepared from penicillins. 2. Analogues of cephalexin substituted in the 3-methyl group” (J Med Chem, 1977).

The subject of one series is Salmonella typhi. Put plainly: Antibacterial activity against Salmonella typhi after 18 hrs by serial dilution method. Type of series: functional, Salmonella enterica subsp. enterica serovar Typhi. The following applies: Salmonella enterica. The method, boiled down: (§1)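 MICs by serial dilution on nutrient agar. Inoculum 0.001 mL of undiluted overnight broth culture. Plates incubated 18 h at 37 °C before reading. The S. aureus Russell strain produces β-lactamase and resists benzylpenicillin.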

Series [1] can be described thus: Drug level in mouse blood at 50 mg/kg, po after 2 hrs by microbiological assay. Format: ADME, organism-based. Set-up: dose 50 mg/kg, route oral. The conditions noted are these: read-out: Drug uptake. The method, boiled down:
(§2)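 Mice given a single 50 mg/kg dose by the route in the line. Groups of five killed at each time point and blood taken from the cut axilla, heparinized and stored at 4 °C. Blood assayed the same day by large-plate microbiological assay with Sarcina lutea NCTC 8340, overnight at 30 °C. Standards made in mouse blood, with pH 7.2 phosphate-buffered saline as diluent.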

In series [2] the test system is Staphylococcus aureus. Put plainly: Antibacterial activity against Staphylococcus aureus Oxford after 18 hrs by serial dilution method. Type of series: functional. The method, boiled down: (§3)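 MICs by serial dilution on nutrient agar. Inoculum 0.001 mL of undiluted overnight broth culture. Plates incubated at 37 °C for 18 h before reading.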
Series [3] can be described thus: Drug level in mouse blood at 50 mg/kg, sc after 20 mins by microbiological assay. The conditions noted are these: read-out: Drug uptake. Format: ADME, organism-based. Also on record: dose 50 mg/kg, route subcutaneous. The method, boiled down: as §2
Series [4] in a line: Drug level in mouse blood at 50 mg/kg, sc after 30 mins by microbiological assay. Type of series: ADME, organism-based. Also on record: dose 50 mg/kg, route subcutaneous. The conditions noted are these: read-out: Drug uptake. The method, boiled down: as §2
Series [5] in a line: Drug level in mouse blood at 50 mg/kg, po after 20 mins by microbiological assay. Format: ADME, organism-based. Also on record: dose 50 mg/kg, route oral. The following applies: read-out: Drug uptake. The method, boiled down: as §2
Series [6] is described as follows: Drug level in mouse blood at 50 mg/kg, sc after 4 hrs by microbiological assay. Format: ADME, organism-based. Set-up: dose 50 mg/kg, route subcutaneous. The following applies: read-out: Drug uptake. The method, boiled down: as §2
The subject of another series is Shigella sonnei. Put plainly: Antibacterial activity against Shigella sonnei after 18 hrs by serial dilution method. Format: functional. The method, boiled down:
as §3

Series [7] is described as follows: Drug level in mouse blood at 50 mg/kg, sc after 10 mins by microbiological assay. Type of series: ADME, organism-based. Also on record: dose 50 mg/kg, route subcutaneous. The following applies: read-out: Drug uptake. The method, boiled down:
as §2

Series [8] can be described thus: Drug level in mouse blood at 50 mg/kg, iv after 2 hrs by microbiological assay. Format: ADME, organism-based. Also on record: dose 50 mg/kg, route intravenous. The conditions noted are these: read-out: Drug uptake. The method, boiled down:
as §2

The test system of series [9] is Staphylococcus aureus. The experiment in a line: Antibacterial activity against beta-lactamase producing benzylpenicillin-resistant Staphylococcus aureus Russell after 18 hrs by serial dilution method. Format: functional. The method, boiled down:
as §1

Series [10] in a line: Drug level in mouse blood at 50 mg/kg, po after 4 hrs by microbiological assay. The conditions noted are these: read-out: Drug uptake. Format: ADME, organism-based. Also on record: dose 50 mg/kg, route oral. The method, boiled down: as §2
Series [11] is described as follows: Drug level in mouse blood at 50 mg/kg, iv after 20 mins by microbiological assay. Format: ADME, organism-based. Set-up: dose 50 mg/kg, route intravenous. The conditions noted are these: read-out: Drug uptake. The method, boiled down:
as §2

A short description of series [12]: Drug level in mouse blood at 50 mg/kg, po after 30 mins by microbiological assay. Format: ADME, organism-based. The following applies: read-out: Drug uptake. Set-up: dose 50 mg/kg, route oral. The method, boiled down:
as §2

The nature of series [13]: Drug level in mouse blood at 50 mg/kg, iv after 4 hrs by microbiological assay. Also on record: dose 50 mg/kg, route intravenous. The conditions noted are these: read-out: Drug uptake. Type of series: ADME, organism-based. The method, boiled down:
as §2

Series [14] is described as follows: Drug level in mouse blood at 50 mg/kg, sc after 1 hr by microbiological assay. Format: ADME, organism-based. Set-up: dose 50 mg/kg, route subcutaneous. The conditions noted are these: read-out: Drug uptake. The method, boiled down: as §2
Series [15] can be described thus: Drug level in mouse blood at 50 mg/kg, iv after 10 mins by microbiological assay. Format: ADME, organism-based. Set-up: dose 50 mg/kg, route intravenous. The following applies: read-out: Drug uptake. The method, boiled down: as §2
Another series concerns Proteus mirabilis. The experiment in a line: Antibacterial activity against Proteus mirabilis after 18 hrs by serial dilution method. Format: functional. The method, boiled down:
as §3

The nature of series [16]: Drug level in mouse blood at 50 mg/kg, iv after 30 mins by microbiological assay. The following applies: read-out: Drug uptake. Also on record: dose 50 mg/kg, route intravenous. Format: ADME, organism-based. The method, boiled down: as §2
Series [17] is described as follows: Drug level in mouse blood at 50 mg/kg, po after 1 hr by microbiological assay. Set-up: dose 50 mg/kg, route oral. Format: ADME, organism-based. The following applies: read-out: Drug uptake. The method, boiled down:
as §2

The next series deals with Klebsiella aerogenes. The experiment in a line: Antibacterial activity against Klebsiella aerogenes after 18 hrs by serial dilution method. Format: functional. The method, boiled down:
as §3

Series [18] can be described thus: Drug level in mouse blood at 50 mg/kg, po after 10 mins by microbiological assay. Type of series: ADME, organism-based. Set-up: dose 50 mg/kg, route oral. The conditions noted are these: read-out: Drug uptake. The method, boiled down:
as §2

Series [19] is described as follows: Drug level in mouse blood at 50 mg/kg, sc after 2 hrs by microbiological assay. The conditions noted are these: read-out: Drug uptake. Also on record: dose 50 mg/kg, route subcutaneous. Format: ADME, organism-based. The method, boiled down: as §2
For another series, the system named is Escherichia coli. Put plainly: Antibacterial activity against Escherichia coli after 18 hrs by serial dilution method. Type of series: functional. The method, boiled down:
as §3

A short description of series [20]: Drug level in mouse blood at 50 mg/kg, iv after 1 hr by microbiological assay. The conditions noted are these: read-out: Drug uptake. Format: ADME, organism-based. Set-up: dose 50 mg/kg, route intravenous. The method, boiled down:
as §2

For `CC(=O)OCC1=C(C(=O)O)N2C(=O)[C@@H](NC(=O)[C@H](N)c3ccccc3)[C@H]2SC1` [CEPHALOGLYCIN], the MIC with Salmonella typhi amounted to 1.25 µg/mL (≈ 3.08 µM); in the series on Staphylococcus aureus [2] it was 1.25 µg/mL (≈ 3.08 µM); against Shigella sonnei it was 2.5 µg/mL (≈ 6.17 µM); with Staphylococcus aureus [9] it was 2.5 µg/mL (≈ 6.17 µM); against Proteus mirabilis it was 5 µg/mL (≈ 12.3 µM); in the series on Klebsiella aerogenes, 5 µg/mL (≈ 12.3 µM). This compound also displayed an MIC against Escherichia coli of 5 µg/mL (≈ 12.3 µM). Further, the concentration at 2 h in series [1] was 700 ng/mL; in [8], below 100 ng/mL; in series [19], 200 ng/mL. In addition, the concentration at 20 min in [3] came out at 30200 ng/mL; in series [5] it was 2600 ng/mL; in [11], 40200 ng/mL. For the same compound, the results for the concentration at 0.5 h in series [4], in [12] and in series [16] were 21700 ng/mL, 2000 ng/mL and 11000 ng/mL, respectively. Also, the concentration at 4 h in [6] is below 100 ng/mL; in series [10], 70 ng/mL; in series [13], below 100 ng/mL. Also, the concentration at 10 min came to 37100 ng/mL in series [7], 62400 ng/mL in [15] and 1700 ng/mL in series [18]. The concentration at 1 h in series [14] came to 3100 ng/mL; in series [17], 600 ng/mL; in series [20] it was 1500 ng/mL.
As to `Cn1cccc1CC1=C(C(=O)O)N2C(=O)[C@@H](NC(=O)[C@H](N)c3ccccc3)[C@H]2SC1`, the minimum inhibitory concentration (MIC) against Salmonella typhi turned out to be 50 µg/mL (≈ 117 µM); with Staphylococcus aureus [2] it was 1.25 µg/mL (≈ 2.93 µM); against Shigella sonnei, 500 µg/mL (≈ 1170 µM); with Staphylococcus aureus [9], 50 µg/mL (≈ 117 µM); in the series with Proteus mirabilis it was 500 µg/mL (≈ 1170 µM); against Klebsiella aerogenes it was 500 µg/mL (≈ 1170 µM). Further, inhibition of growth against Escherichia coli (MIC) required 500 µg/mL (≈ 1170 µM).
Take `N[C@@H](C(=O)N[C@@H]1C(=O)N2C(C(=O)O)=C(Cc3ccccc3C(F)(F)F)CS[C@H]12)c1ccccc1`: the minimal inhibitory concentration (MIC) was above 100 µg/mL in the series on Salmonella typhi; 0.5 µg/mL (≈ 1.02 µM) against Staphylococcus aureus [2]; above 100 µg/mL in the series with Shigella sonnei; 5 µg/mL (≈ 10.2 µM) in the series on Staphylococcus aureus [9]; above 100 µg/mL against Proteus mirabilis; above 100 µg/mL in the series with Klebsiella aerogenes. Besides, in the series on Escherichia coli, the minimal inhibitory concentration (MIC) was above 100 µg/mL.
Regarding `Cc1ccncc1CC1=C(C(=O)O)N2C(=O)[C@@H](NC(=O)[C@H](N)c3ccccc3)[C@H]2SC1`, the MIC came to 5 µg/mL (≈ 11.4 µM) with Salmonella typhi; 0.12 µg/mL (≈ 0.274 µM) against Staphylococcus aureus [2]; 12.5 µg/mL (≈ 28.5 µM) in the series on Shigella sonnei; 12.5 µg/mL (≈ 28.5 µM) in the series with Staphylococcus aureus [9]; 25 µg/mL (≈ 57 µM) in the series with Proteus mirabilis; 12.5 µg/mL (≈ 28.5 µM) with Klebsiella aerogenes. In the series with Escherichia coli, this compound returned an MIC of 12.5 µg/mL (≈ 28.5 µM).
Regarding `O=C(Cc1cccs1)N[C@@H]1C(=O)N2C(C(=O)[O-])=C(C[n+]3ccccc3)CS[C@H]12` [CEPHALORIDINE], the figures for the concentration at 20 min in series [3] and in series [11] were 24400 ng/mL and 23200 ng/mL, respectively. The concentration at 0.5 h in [4] came out at 18500 ng/mL; in series [16], 14300 ng/mL. Further, the values for the concentration at 4 h in series [6] and in [13] were below 200 ng/mL and below 50 ng/mL, respectively. In addition, the results for the concentration at 10 min in [7] and in series [15] were 32800 ng/mL and 48800 ng/mL, respectively. In addition, the concentration at 2 h in series [8] was determined as 320 ng/mL; in series [19] it was 710 ng/mL. The concentration at 1 h in series [14] worked out at 5600 ng/mL; in [20], 2900 ng/mL.
Turning to `N[C@@H](C(=O)N[C@@H]1C(=O)N2C(C(=O)O)=C(CC3CCCCO3)CS[C@H]12)c1ccccc1` (some centres not stated), the MIC was 25 µg/mL (≈ 57.9 µM) in the series on Salmonella typhi; 5 µg/mL (≈ 11.6 µM) against Staphylococcus aureus [2]; 25 µg/mL (≈ 57.9 µM) against Shigella sonnei; 5 µg/mL (≈ 11.6 µM) in the series on Staphylococcus aureus [9]; above 50 µg/mL with Proteus mirabilis; 10 µg/mL (≈ 23.2 µM) against Klebsiella aerogenes. The compound further had an MIC against Escherichia coli above 50 µg/mL.
For the compound `CN(C)S(=O)(=O)c1ccc(CC2=C(C(=O)O)N3C(=O)[C@@H](NC(=O)[C@H](N)c4ccccc4)[C@H]3SC2)cc1`, the minimal inhibitory concentration (MIC) is 25 µg/mL (≈ 47.1 µM) in the series on Salmonella typhi; 0.5 µg/mL (≈ 0.942 µM) in the series on Staphylococcus aureus [2]; 25 µg/mL (≈ 47.1 µM) against Shigella sonnei; 500 µg/mL (≈ 942 µM) with Staphylococcus aureus [9]; 125 µg/mL (≈ 236 µM) in the series with Proteus mirabilis; 50 µg/mL (≈ 94.2 µM) in the series on Klebsiella aerogenes. Besides, in the series on Escherichia coli, the minimum inhibitory concentration (MIC) was 25 µg/mL (≈ 47.1 µM).
